Activity calls are given as the source filed them. No cut-off for these calls is given here.
Experiments:
[1] = Inhibition of porcine CEase using para-nitrophenyl butyrate as substrate preincubated with substrate for 5 mins followed by enzyme addition by spectrophotometric method; set-up: species or system Sus scrofa
In short: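 Porcine cholesterol esterase (10 ng mL–1 final) was assayed in pH 7.0 phosphate/NaCl buffer with 6 mM taurocholate, 3% acetonitrile, and 20 μM p-nitrophenyl butyrate at 25 °C. Test compounds in DMSO were preincubated 5 min, then the enzyme was added and A405 was monitored. IC50 came from four concentrations (1, 5, 10, 25 nM), with means of triplicates.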

Sus scrofa [2] = species on record: Sus scrofa; assay: Inhibition of porcine CEase at 50 nM using para-nitrophenyl butyrate as substrate preincubated with substrate for 5 mins followed by enzyme addition by spectrophotometric method relative to control
Sus scrofa [3] = species on record: Sus scrofa; assay: Mixed-type inhibition of porcine CEase at 1 to 50 nM using para-nitrophenyl butyrate as substrate preincubated with substrate for 5 mins followed by enzyme addition by Lineweaver-Burk plot analysis

| Compound | IC50 [1] [nM] | inhibition (Sus scrofa [2]) [%] | inhibition (Sus scrofa [3]) |
| --- | --- | --- | --- |
| O=c1cc(-c2c(F)cccc2F)oc2ccc3ccccc3c12 | 1.19 | > 60 |  |
| O=c1cc(-c2cccc(F)c2)oc2ccc3ccccc3c12 | 3.9 | > 60 |  |
| O=c1cc(-c2ccc(C(F)(F)F)cc2F)oc2ccc3ccccc3c12 | 23.1 | > 60 |  |
| O=c1cc(-c2cc(F)cc(C(F)(F)F)c2)oc2ccc3ccccc3c12 | 29.1 | > 60 |  |
| O=c1cc(-c2cc([N+](=O)[O-])cc([N+](=O)[O-])c2)oc2ccc3ccccc3c12 | 9.8 | > 60 |  |
| O=c1cc(-c2ccc(F)cc2F)oc2ccc3ccccc3c12 | 1.46 | > 60 |  |
| O=c1cc(-c2ccc(CCl)cc2)oc2ccc3ccccc3c12 | 22.2 | > 60 |  |
| O=c1cc(-c2cccc(Br)c2)oc2ccc3ccccc3c12 | 6.01 | > 60 |  |
| O=c1cc(-c2ccccc2Br)oc2ccc3ccccc3c12 | 4.69 | > 60 |  |
| O=c1cc(-c2cccc(Cl)c2Cl)oc2ccc3ccccc3c12 | 0.73 | > 60 | Active |
| O=c1cc(-c2ccc(I)cc2)oc2ccc3ccccc3c12 | 13.1 | > 60 |  |
| O=c1cc(-c2ccc([N+](=O)[O-])cc2)oc2ccc3ccccc3c12 | 18 | > 60 |  |
| O=c1cc(-c2ccccc2I)oc2ccc3ccccc3c12 | 9.55 | > 60 |  |
| CCOP(=O)(OCC)Oc1cc(O)c2c(=O)cc(-c3ccccc3)oc2c1 | 0.72 |  |  |
| O=c1cc(-c2cc(F)ccc2C(F)(F)F)oc2ccc3ccccc3c12 | 27.8 | > 60 |  |

The remaining compounds from weak to strong by IC50 [1], led by results:

| IC50 [1] [nM] | inhibition (Sus scrofa [2]) [%] | inhibition (Sus scrofa [3]) | Compound |
| --- | --- | --- | --- |
| 51.1 |  |  | O=c1cc(-c2ccccc2)oc2ccc3ccccc3c12 [BETA-NAPHTHOFLAVONE] |
| 31.4 | > 60 |  | O=c1cc(-c2ccccc2C(F)(F)F)oc2ccc3ccccc3c12 |
| 29.2 | > 60 |  | O=c1cc(-c2c(F)cccc2C(F)(F)F)oc2ccc3ccccc3c12 |
| 20.1 | > 60 |  | O=c1cc(-c2cccc(CCl)c2)oc2ccc3ccccc3c12 |
| 16.4 | > 60 |  | O=c1cc(-c2cccc([N+](=O)[O-])c2)oc2ccc3ccccc3c12 |
| 8.15 | > 60 |  | O=c1cc(-c2ccc(Br)cc2)oc2ccc3ccccc3c12 |
| 4.5 | > 60 |  | O=c1cc(-c2ccc(F)cc2)oc2ccc3ccccc3c12 |
| 2.59 | > 60 |  | O=c1cc(-c2ccccc2F)oc2ccc3ccccc3c12 |
| 1.15 | > 60 |  | O=c1cc(-c2ccc(F)c(F)c2)oc2ccc3ccccc3c12 |
| 1.08 | > 60 |  | O=c1cc(-c2cc(F)ccc2F)oc2ccc3ccccc3c12 |
| 0.99 | > 60 |  | O=c1cc(-c2cc(F)cc(F)c2)oc2ccc3ccccc3c12 |
| 0.83 | > 60 |  | O=c1cc(-c2cccc(Cl)c2)oc2ccc3ccccc3c12 |

Reference: ChEMBL document CHEMBL4257477, “5,6-Benzoflavones as cholesterol esterase inhibitors: synthesis, biological evaluation and docking studies” (Medchemcomm, 2018)
